From ChEMBL document CHEMBL1124227, “Effects of sulfur-containing analogues of stearic acid on growth and fatty acid biosynthesis in the protozoan Crithidia fasciculata” (J Med Chem, 1988)

Key:
Assay type in all cases: functional, organism-based; call rule not given here
Crithidia fasciculata [1] = assay: Inhibition of dihydrosterculate synthesis in Crithidia fasciculata.; conditions: read-out: I50
Outline: (§1)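 C. fasciculata (about 1 × 10⁷ organisms) was inoculated into 50 mL growth medium containing the analogue, using duplicate flasks at 3–6 concentrations plus duplicate untreated controls. Cultures were shaken at 25 °C until controls reached 6 × 10⁷ to 9 × 10⁷ organisms/mL. Harvested cells gave free fatty acids, which were converted to methyl esters. Dihydrosterculate was measured as % of total fatty acids by capillary GC-FID on BP1 and Supelcowax 10 columns.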

Crithidia fasciculata [2] = assay: The compound was tested for 50% growth inhibition against Crithidia fasciculata; conditions: read-out: I50
Outline: (§2)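 Cultures were set up in 50 mL growth medium with the analogue added and inoculated with about 1 × 10⁷ C. fasciculata. Duplicate flasks were run at each of 3–6 concentrations, with duplicate controls. Flasks were shaken at 25 °C, and growth was followed as absorbance change at 535 nm against uninoculated medium (1.0 = 7 × 10⁷ organisms/mL). Runs ended when controls reached 6 × 10⁷ to 9 × 10⁷ organisms/mL.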

Crithidia fasciculata [3] = assay: Inhibition of dihydrosterculate synthesis in Crithidia fasciculata; No inhibition; outline: as §1
Crithidia fasciculata [4] = assay: The compound was tested for 50% growth inhibition against Crithidia fasciculata; No inhibition; outline: as §2

| SMILES | IC50 (Crithidia fasciculata [1]) | IC50 (Crithidia fasciculata [2]) | I50 (Crithidia fasciculata [3]) | I50 (Crithidia fasciculata [4]) |
| --- | --- | --- | --- | --- |
| CCCCCCCCCCCCCCCCCC(=O)NCC(O)CO (centres undefined) |  |  | Not Active | Not Active |
| CCCCCCCCC[S+]([O-])CCCCCCCC(=O)O (centres undefined) |  | > 100 µM | Not Active |  |
| CCCCCCCC[S+]([O-])CCCCCCCCC(=O)O (centres undefined) |  | > 100 µM | Not Active |  |
| CCCCCCCCCCCCCCCCCC(=O)O [STEARIC ACID] |  |  | Not Active |  |

Further lines, with some results ahead:

| IC50 (Crithidia fasciculata [1]) | SMILES | IC50 (Crithidia fasciculata [2]) | I50 (Crithidia fasciculata [3]) | I50 (Crithidia fasciculata [4]) |
| --- | --- | --- | --- | --- |
| 8 µM | CCCCCCCCCSCCCCCCCC(=O)NCC(O)CO (centres undefined) | > 100 µM |  |  |
| 12 µM | CCCCCCCCSCCCCCCCCC(=O)NCC(O)CO (centres undefined) | 17 µM |  |  |
| 0.4 µM | CCCCCCCCCCSCCCCCCC(=O)O | 0.8 µM |  |  |
| 0.9 µM | CCCCCCCCCSCCCCCCCC(=O)O | > 100 µM |  |  |
| 4 µM | CCCCCCCCSCCCCCCCCC(=O)O | 10 µM |  |  |
| 3 µM | CCCCCCCSCCCCCCCCCC(=O)O | 3 µM |  |  |
